Key:
[1] = test system: P388; assay: Concentration that reduces the number of colonies formed by 50% in a clonogenic assay with P388 leukemia cells.; assay type: functional, cell-based, Mus musculus
Summary of the method: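 P388 cells were kept in suspension culture. Colony-forming assay was run in 0.17% agarose, with colony formation and IC50 (50% reduction in colonies versus controls) measured as in the B16 assay. That assay used a 2 h exposure and 5 days of colony growth.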

[2] = test system: B16; assay: Concentration that reduces the number of colonies formed by 50% in a clonogenic assay with B16 mouse melanoma cells.; assay type: functional, cell-based
Summary of the method: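 B16 melanoma F10 monolayers were grown in MEM with 10% calf serum. Cells were plated at 5000/plate and attached overnight. They were exposed to compound for 2 h, diluted from a 2 mM ethanol stock into MEM, then washed with PBS. Colonies of more than 50 cells were grown for 5 days at 37 °C and stained with crystal violet, in triplicate. IC50 is the 50% reduction in colonies versus controls.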

[3] = test system: Mus musculus; assay: Maximally tolerated dose (MTD) in tumor bearing mice on a daily times 5 ip regimen.; assay type: functional, organism-based
Summary of the method: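 B6D2F1 mice inoculated ip with 10^6 P388 leukemia cells, randomized into groups of six after the inoculum was checked sterile in thioglycolate broth. Dosing ip on days 1-5, starting 24 h after inoculation. Vehicle was DMA, ethanol and Cremophor (10% final), diluted with saline for lower doses and prepared just before injection. Mortality monitored daily up to 45 days.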

[4] = test system: P388; assay: Antitumor activity expressed as increase in median life span (ILS) measured in mice inoculated (ip) with P388 leukemia cells; assay type: functional, organism-based; settings: Mus musculus
Summary of the method: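 Mice B6D2F1, inoculated ip with 10^6 P388 leukemia cells. After 24 h, with the inoculum confirmed free of bacteria by thioglycolate broth, mice were randomized into groups of six. Dosing was ip on days 1-5. The vehicle held DMA, ethanol and Cremophor at 10% final, with dilutions in saline. Mice were monitored daily for 45 days. ILS is the % increase in MST over untreated controls. The value reported is the maximum ILS from dose-response studies bracketing the maximally tolerated dose.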

[5] = test system: P388; assay: Ratio of in vitro cytotoxic potency in P388 / B16 cell lines; assay type: functional, cell-based; settings: Mus musculus
Summary of the method: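 Ratio of IC50 in the P388 colony-forming assay (0.17% agarose) to IC50 in the B16 clonogenic assay. Both assays used a 2 h drug exposure and counted colonies against controls.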

Row | Substance | IC50 [1] [µM] | IC50 [2] [µM] | MTD [3] [µM/kg] | ILSmax [4] [%] | Ratio [5]
1 | GOLD SODIUM THIOMALATE [listing 1 of 2 here] | 100 | 60 |  |  | 
2 | GOLD SODIUM THIOMALATE [listing 2 of 2 here] |  |  | 300 | 24 | 1.67

From ChEMBL document CHEMBL1123395, “Correlation of the in vitro cytotoxic and in vivo antitumor activities of gold(I) coordination complexes” (J Med Chem, 1986)
